# Compound activity deposited in PubChem BioAssay by several laboratories.
# DAT uptake mod: changed hDAT dopamine uptake under cocaine IC80, either direction, primary screen, cocaine antagonist project, cell-based, LLC-PK1 hDAT, [14C]-dopamine uptake, MLSMR; Sodium-dependent dopamine transporter (Homo sapiens), Q01959; actives 1.3% (n = 110,000); LLC-PK1 hDAT cells, [14C]-dopamine uptake with cocaine IC80; actives deviate in either direction; B-score at 10 µM;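 active = Z score or B-score, a plate-position-corrected score, falls beyond the plate's 99.7% confidence bounds, in either direction; inactive = both scores lie inside the 99.7% bounds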;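 also: scored against the spread of the other compound wells on the same plate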
# Target sequence (Q01959 whole entry, looked up): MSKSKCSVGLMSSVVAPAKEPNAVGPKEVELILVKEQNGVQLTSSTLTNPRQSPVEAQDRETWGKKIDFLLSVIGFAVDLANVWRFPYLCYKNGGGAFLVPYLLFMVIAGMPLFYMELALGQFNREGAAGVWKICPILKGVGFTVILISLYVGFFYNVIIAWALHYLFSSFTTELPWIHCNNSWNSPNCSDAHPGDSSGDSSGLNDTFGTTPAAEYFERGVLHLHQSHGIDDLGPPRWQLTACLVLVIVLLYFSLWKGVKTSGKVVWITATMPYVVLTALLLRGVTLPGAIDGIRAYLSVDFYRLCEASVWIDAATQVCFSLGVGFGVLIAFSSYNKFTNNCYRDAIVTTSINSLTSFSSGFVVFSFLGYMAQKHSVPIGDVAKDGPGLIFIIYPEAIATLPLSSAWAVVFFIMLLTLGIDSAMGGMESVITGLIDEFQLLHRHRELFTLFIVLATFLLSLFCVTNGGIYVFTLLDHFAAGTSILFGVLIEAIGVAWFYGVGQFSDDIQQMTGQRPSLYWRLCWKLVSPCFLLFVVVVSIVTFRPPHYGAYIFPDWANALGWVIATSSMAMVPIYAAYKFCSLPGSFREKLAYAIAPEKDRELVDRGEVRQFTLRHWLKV
# RAM inhibit: inhibitors of the yeast RAM network, primary screen, dse1pr::URA3 reporter, 5-FOA selection; S. cerevisiae dse1pr::URA3 reporter, 5-FOA growth OD615, 2 d; analog-sensitive cbk1-as2 kinase mutant strain; inhibition, % at 50 µM; actives 1.8% (n = 190,000); AID 868, 2007;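 active = inhibition above a set limit, 3 SD over mean compound inhibition, cut at about 8.4% in these data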;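 also: 0% = DMSO-only wells with no growth and 100% = 10 µM 1-NA-PP1 full growth; inhibition rescues growth on 5-FOA so higher OD means more RAM inhibition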
# Measles CPE: compounds protecting cells from measles virus cytopathic effect, primary screen, measles RdRp inhibitor project, single point, MLSMR library, absorbance | Measles virus-infected cells, CPE protection | protection (pct of control), % at 4 µM | actives 1.5% (n = 140,000) | AID 841, 2007; in the data active = protection mostly above about 24%, no sharp cut-off; inactive = mostly below about 26%
# BB579 growth dn: growth inhibitors of yeast BB579 in restrictive medium, primary screen, yeast lifespan-shortening project, S. cerevisiae; OD615, 48 h; inhibition, % at 10 µM; actives 0.51% (n = 140,000);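 active = inhibition above a set limit, 3 SD over the mean compound inhibition, cut at about 44% in these data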
#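 System: DeaD yeast strain BB579; buffer or medium: CSMM-D dextrose restrictive medium; technique: OD at 615 nm; schedule: 4 h cell preincubation, 48 h compound exposure, 30 °C humidified; doses: single 10 µM dose; controls: amphotericin B 10 µg/mL, positive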
# WT yeast gro inh: growth inhibition of WT strain, primary screen, mitochondrial fusion inhibitor project, WT and mutant strains, chemical genetic. actives 2.1% (n = 190,000). mitochondrial fusion phenotypic screen. inhibition, % at 10 µM; in the data active = inhibition above about 58%; tested in S. cerevisiae
# Yeast lifespan up: compounds extending yeast replicative lifespan, primary screen, S. cerevisiae, OD615. S. cerevisiae growth with nicotinamide; deaD strain in restrictive glucose medium. inhibition of the nicotinamide effect, % at 10 µM. actives 0.68% (n = 130,000). AID 775, 2007;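 active = inhibition above a set limit, placed 3 SD over the median of all compounds, cut at about 26% in these data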;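 also: 0% = nicotinamide-treated wells and 100% = cells grown without nicotinamide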
#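 Material: Modified budding yeast, DeaD strain | Medium: Restrictive glucose medium | Probe or stimulus: 1.5 mM nicotinamide | Dosing: Single dose 10 µM compound, 0.25% DMSO | Times: 48 h at 30 °C | Technique: OD615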
# * hit, by the source's call; x = no result shown. A selection: hits, their analogues and other compounds. The true share with any hit is near 6.1%.
SMILES,DAT uptake mod,RAM inhibit,Measles CPE,BB579 growth dn,WT yeast gro inh,Yeast lifespan up
O=C(O)c1cc(N2C(=O)C3CC=CCC3C2=O)ccc1NCc1cccnc1 (stereo unspecified),x,0,7,-37,-4,-1
Cc1cc(NC(=O)COC(=O)COc2cccc3c2OC(C)(C)C3)no1,-0.049,-1,x,-21,-12,-16
C/C=C(/C(=C/C)c1ccc(O)cc1)c1ccc(O)cc1,0.46,4,36,-44,63*,14
COc1ccc(CN(CC(=O)NC2CCCCC2)C(=O)CCCC(=O)Nc2ccccn2)cc1,x,1,x,x,-9,x
N#C/C(=N\Nc1cccc(Cl)c1)C(=O)c1ccccc1,0.45,7,13,-22,72*,-2
COc1cc(-n2c(N)c(C(=O)NCc3ccco3)c3nc4ccccc4nc32)cc(OC)c1OC,x,11*,13,-27,-7,4
O=C(Cn1nc(C(F)(F)F)c2c1CCCC2)Nc1ccc2c(c1)OCO2,-1.6*,6,8,-24,-7,-7
Cc1sc(NC(=O)c2cccnc2)nc1-c1ccccc1,x,3,x,x,7,x
COC(=O)c1c(NC(=O)C2CC2)sc(C(=O)Nc2ccccc2)c1C,x,1,x,x,-5,x
CC(C)/C(=N/Nc1ccccc1[N+](=O)[O-])c1ccccc1,x,0,x,x,64*,x
CCN1C/C(=C\c2cccc([N+](=O)[O-])c2)C(=O)/C(=C/c2cccc([N+](=O)[O-])c2)C1,x,3,0,-41,65*,23
CCOc1ccc(/C=C2\SC(=S)N(Nc3ccccc3)C2=O)cc1OC,x,7,6,-38,14,1
CCn1c(O)c(N=NC(=S)NCC2CCCO2)c2ccccc21 (stereo unspecified),x,3,x,x,16,x
O=C(NNC(=O)c1cccnc1)Nc1ccc(Cl)c(Cl)c1,-0.37,2,28,-45,5,-9
Nc1ccn([C@@H]2O[C@H](CO)[C@@H](O)C2O)c(=O)n1 (stereo partly specified),1.1,x,x,x,-3,x
CC1CCCC2(C1)NC(=S)N(c1ccccc1)N2 (stereo unspecified),0.032,-2,2,87*,30,-32
COc1ccc(O)c(-c2c(-c3ccc(Cl)cc3)n[nH]c2C)c1,3.7*,0,8,-32,0,-19
COc1ccc(-n2c(SCC(=O)NC3CCCCC3)nc3ccsc3c2=O)cc1,-0.93,9.1*,24,-35,5,1
CCCCOc1ccccc1NC(=O)CSc1nnnn1C(C)(C)C,0.099,2,3,9,-7,-3
Cc1ccc(NC(=O)c2cc(Cl)nc3ccccc23)cc1,-2.5*,2,8,-14,-12,-24
Clc1ccc(CO/N=C/c2c(-c3ccccc3)nc3n2CCS3)c(Cl)c1,0.49,11*,7,-53,1,2
CCCc1nc2ccc(NC(=O)NCCC(=O)OCC)cc2c(=O)n1Cc1cccc(Cl)c1,0.0046,10*,32,-43,-7,-6
O=C(/C=C/c1ccc(Cl)cc1)NCCSc1ccccc1,x,2,15,-20,4,-22
O=C(c1ccccc1)c1c2c(cc3sc4ccccc4[n+]13)-c1cccc3cccc-2c13,x,0,6,-23,79,1
CSCCC(NS(=O)(=O)c1ccc(Cl)cc1)C(=O)OCC(=O)NC1CC1 (stereo unspecified),-1.3,-1,5,-26,-8,-4
SMILES,DAT uptake mod,RAM inhibit,Measles CPE,BB579 growth dn,WT yeast gro inh,Yeast lifespan up
O=C(Cc1cccs1)Nc1nc2ccccc2s1,-1.3,3,25,-12,x,-8
O=C(NCCO)c1ccc(Oc2ccc(C(F)(F)F)cc2[N+](=O)[O-])cc1,x,1,x,x,-9,x
CCOC(=O)CSc1n[nH]c(NC(=O)NC(C)C)n1,x,0,x,x,10,x
O=C(CC1SC(=NCCc2ccccc2)N(/N=C/c2cccs2)C1=O)Nc1ccc(Cl)cc1 (stereo unspecified),x,2,4,-15,52,-4
CC(=O)Nc1ccccc1OCc1cnc(Cl)s1,x,0,x,x,-8,x
Cn1cccc1Cc1nnc(SCC(=O)Nc2ccc3c(c2)OCCO3)n1CCc1ccccc1,2.5*,5,4,5,13,-14
